# Compound activity from PubChem BioAssay.
# Only a selection was taken, and hits are over-represented in it overall.
# Dynein cargo inh – inhibitors of GR-EGFP nuclear translocation, primary screen, dynein cargo transport inhibitor project, imaging, high-content, 3617.4 mouse cells; test concentration mostly 20 µM; stimulated with dexamethasone, 1 µM; active compounds read low; z-score, hits read low; 220,000 compounds, 0.47% hits; AID 1381, 2008;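 active means plate z-score of nuclear minus cytoplasmic receptor signal below a set negative limit, without overly bright fluorescence or cell loss, cut at about -3.5 in these data, passing the limit was not always enough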;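 further: z-score of nuclear minus cytoplasmic ring GR-EGFP intensity difference per well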
#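 Buffer or medium: tetracycline-free induction medium containing charcoal-stripped FBS / Reagent: dexamethasone agonist, 1.0 µM final, for 30 min / Technique: automated 10x imaging of fixed Hoechst-stained cells / Times: induction 48 h, compound 1 h, agonist 30 min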
# UPR CHOP act – activators of apoptotic CHOP UPR arm, primary screen, cell-based, CHO-CHOP luciferase reporter, luminescence, uHTS; UPR activation; percent of tunicamycin response over DMSO baseline; activation, % at 10 µM; 330,000 compounds, 0.34% hits;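 active means at 10 µM dose, activation of 40% or more, normalized to positive control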;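 further: 100% = tunicamycin at 10 µg/mL and 0% = DMSO alone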
#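 Dosing – one dose, 10 µM in 0.5% DMSO · System – CHO-CHOP cells, stable luciferase reporter of PERK-eIF2a-CHOP signalling · Input – 500 cells/well · Control set – tunicamycin 10 µg/mL final as positive, DMSO-only wells as negative · Timing – 6 h compound treatment, 37 °C · Measure – % activation vs tunicamycin · Technique – luminescence read with Steady-Glo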
# UPR XBP1 act – activators of adaptive XBP1 UPR arm, primary screen, cell-based, CHO-XBP1 luciferase reporter, luminescence, uHTS | IRE1-XBP1 UPR activation; percent of tunicamycin response, DMSO as zero | activation, % at 20 µM | 330,000 compounds, 0.33% hits;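 active means versus positive control, 20 µM dose yields 30% or more activation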;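 further: 100% = tunicamycin at 10 µg/mL and 0% = DMSO only wells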
#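 Assay system: IRE1-XBP1 luciferase reporter CHO line. Input: 1000 cells/well. Buffer or medium: F12 with 10% serum. Doses: 20 µM, 1% DMSO. Times: overnight seeding at 37 °C, 6 h compound treatment at 37 °C. Technique: Steady-Glo luciferase glow luminescence, 10 min after reagent addition.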
# CHOP inh – inhibitors of CHOP promoter induction, primary screen, cell-based, unfolded protein response, luciferase reporter. CHO-K1 CHOP-promoter luciferase, tunicamycin-induced, 15-18 h. inhibition, % at 10 µM. 220,000 compounds, 3.8% hits. AID 2732, 2010;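 active means compounds that reduced the stress-induced luciferase reporter signal by more than about 70% of percent inhibition, limit read from the data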;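 further: 0% = tunicamycin plus vehicle and 100% = wells without tunicamycin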
# p-CIP stab down – p/CIP-EGFP fusion destabilizers, primary screen, fluorescence, F442A cells; decrease of EGFP signal, % at 10 µM; Q05BA5; 16 h; 290,000 compounds, 0.01% hits;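 active means EGFP signal decrease of at least 30% at 10 µM or well 3 SD below plate mean, unless failing retest; inactive means the rest, including hits failing retest or dose response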
# B2AR ag – beta2AR agonists driving receptor internalization, primary screen, cell-based, FAP fluorogen, flow cytometry; Beta-2 adrenergic receptor (Homo sapiens), P07550; Am2.2-beta2AR cells; response, % (no concentration beside the values); 340,000 compounds, 0.43% hits; AID 504454, 2011;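 active means response above a set limit, near 3 SD of response in nonfluorescent compounds, cut at about 42% in these data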
# Target sequence (P07550 whole entry, looked up): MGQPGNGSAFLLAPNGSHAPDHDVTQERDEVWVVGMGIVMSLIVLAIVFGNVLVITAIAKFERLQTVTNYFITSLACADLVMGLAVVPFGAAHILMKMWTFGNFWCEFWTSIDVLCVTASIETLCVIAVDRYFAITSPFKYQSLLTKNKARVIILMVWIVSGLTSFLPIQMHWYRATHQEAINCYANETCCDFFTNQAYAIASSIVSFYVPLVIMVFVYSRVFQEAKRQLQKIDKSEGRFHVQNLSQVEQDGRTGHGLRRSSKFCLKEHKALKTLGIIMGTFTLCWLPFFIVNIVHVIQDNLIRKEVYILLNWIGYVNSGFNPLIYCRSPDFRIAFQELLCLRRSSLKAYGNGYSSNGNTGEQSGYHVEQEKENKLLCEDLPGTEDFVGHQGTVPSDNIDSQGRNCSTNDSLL
# An asterisk follows results filed as active; nt = not tested or not shown.
SMILES,Dynein cargo inh,UPR CHOP act,UPR XBP1 act,CHOP inh,p-CIP stab down,B2AR ag
Cc1c(-c2ccccc2)oc2c(C(=O)N3CCN(c4ccccc4F)CC3)cccc2c1=O,-0.72,0,1,71*,4,-14
CCC(C)(C)n1nnnc1C(c1ccc(O)c(OC)c1)N1CCc2ccccc2C1 (stereo unspecified),-0.88,42*,-5,-65,-2,9
Cc1ccc(C)c(C(=O)OCC(=O)Nc2cccc(S(=O)(=O)N3CCCCC3)c2)c1,nt,4,1,nt,nt,-6
COC(=O)c1sccc1NC(=O)/C=C/c1ccc(Cl)cc1,-0.23,6,1,38,-6,0
C=C(C)COc1ccc(-c2nc(N)ncc2-c2ccc(OC)cc2)c(O)c1,1.9,nt,nt,103*,-2,nt
CCOc1ccc(NC2c3ccccc3C(=O)N2Cc2ccco2)cc1 (stereo unspecified),1.4,0,-2,73*,-2,9
CCCn1c(C)nc2c(c1=O)c1nc3ccccc3nc1n2CCC1=CCCCC1,-1.1,2,2,89*,-1,24
CC1(NC(=O)Nc2cccc3ccccc23)CCS(=O)(=O)C1 (stereo unspecified),nt,0,-6,nt,-4,1
CCOCC(=O)Nc1ccc([N+](=O)[O-])cc1OC,0.11,0,1,4,5,5
O=S(=O)(NCCc1csc(-c2ccc(C(F)(F)F)cc2)n1)c1ccc2c(c1)OCCO2,-0.36,2,-3,81*,8,5
CC(C)C[C@H](NC(=O)OC(C)(C)C)C(=O)N/N=C/c1ccc2nccnc2c1,0.031,-1,-3,-2,6,2
CCOC(=O)[C@H]1[C@H]2COc3ccc(Cl)cc3[C@@H]2N2C(=O)c3cc(F)ccc3NC(=O)[C@@]12C,nt,2,-2,nt,nt,8
CN(C)C(=O)c1cc(C(=O)c2ccc(C(F)(F)F)cc2)c[nH]1,nt,5,6,nt,-1,-8
CC(NC(=S)Nc1ccc(OC(F)F)c(Cl)c1)C(C)(C)C (stereo unspecified),-1.5,1,0,70,2,16
Cc1onc(-c2c(Cl)cccc2Cl)c1C(=O)n1nnc2ccccc21,-1.3,3,-3,96*,7,nt
CC/C(=N\NC(=O)c1ccc2c(c1)OCO2)C12CC3CC(CC(C3)C1)C2,-0.068,1,1,77*,-8,1
COc1ccc(CCNC(=O)/C=C\c2ccccc2)cc1OC,-0.27,1,-1,5,-11,1
Cc1ccc(/C=C2/SC(=S)N(CCCC(=O)Nc3ccc(O)cc3)C2=O)cc1,0.099,-4,-3,94*,-6,-1
Cc1ccc(N(CC(=O)O)S(C)(=O)=O)cc1Cl,0.29,0,-1,-2,-3,6
COc1cc2c(cc1NC(=O)CSc1nc3ccccc3[nH]1)oc1ccccc12,-0.66,-1,-3,95*,-3,-8
C=CCc1ccccc1OCC(O)CN1CCN(c2ccccc2OC)CC1 (stereo unspecified),-0.48,-1,-4,7,3,-13
O=C(CCc1nnc2ccc(NCc3ccccc3)nn12)NC1CCCCC1,nt,-2,-6,nt,-2,2
CCN=c1scc(-c2ccco2)n1/N=C/c1ccc(O)cc1,1.5,5,7,76*,-14,-3
CCN(CC)c1nc(-c2cccc(OC)c2O)nc2ccccc12,-0.88,1,1,88*,1,3
CC[n+]1c(/C=C(\C)OC)sc2ccccc21,-0.97,1,0,11,-8,-2
Cc1ccccc1Nc1c(-c2ccccn2)nc2ccccn12,0.49,2,12,69,-3,-6
CC1(c2ccccc2)CC(C)(C)N2C(=O)Cc3cccc1c32 (stereo unspecified),-0.64,1,-1,72*,-9,18
COc1cc(NC(=O)c2cccs2)c(C(=O)OCC(=O)c2cc(C)n(-c3ccccc3)c2C)cc1OC,-0.85,-10,-9,85*,-10,6
